{"data": "Assay results gathered from unrelated publications", "EGFR del752-759": "Epidermal growth factor receptor (EGFR, Homo sapiens, UniProt P00533, del752-759)", "EGFR G719S": "Epidermal growth factor receptor (EGFR, Homo sapiens, UniProt P00533, G719S)", "EGFR": "Epidermal growth factor receptor (EGFR, Homo sapiens, UniProt P00533)", "EGFR L858R": "Epidermal growth factor receptor (EGFR, Homo sapiens, UniProt P00533, L858R)", "EGFR del746-750": "Epidermal growth factor receptor (EGFR, Homo sapiens, UniProt P00533, del746-750)", "EGFR G719C": "Epidermal growth factor receptor (EGFR, Homo sapiens, UniProt P00533, G719C)", "EGFR L861Q": "Epidermal growth factor receptor (EGFR, Homo sapiens, UniProt P00533, L861Q)"}
{"SMILES": "CN(C)c1nccc(-c2cnc3ncccn23)n1", "target": "EGFR del752-759", "assay": "binding", "conditions": "1 µM", "remaining binding": "100%"}
{"SMILES": "O=C(c1ccc(Nc2ncc(Cl)c(-c3ccc(Cl)s3)n2)cc1)N1CCC(N2CCCC2)CC1", "target": "EGFR G719S", "assay": "binding, competition with immobilised ligand", "conditions": "1 µM", "remaining binding": "96%"}
{"SMILES": "N[C@@H]1CCN(c2nccc(-c3cnn4ncccc34)n2)C1", "target": "EGFR del752-759", "assay": "binding", "conditions": "1 µM", "remaining binding": "100%"}
{"SMILES": "CCN(CC)Cc1cc(Nc2ccnc3cc(Cl)ccc23)ccc1O", "target": "EGFR", "assay": "cell-free assay, competition with immobilised ligand", "conditions": "10 µM", "remaining binding": "91%"}
{"SMILES": "Cc1cnn2ncc(-c3ccnc(N(C)C)n3)c2c1", "target": "EGFR del752-759", "assay": "binding", "conditions": "1 µM", "remaining binding": "100%"}
{"SMILES": "CN1CCN(c2ccc(Nc3nccc(-c4ccccc4)n3)cc2C(F)(F)F)CC1", "target": "EGFR L858R", "assay": "binding", "conditions": "10 µM", "remaining binding": "84%"}
{"SMILES": "CN(C)c1ncnc(-c2ccc3nc(Nc4cc(CN5CCN(C(=O)CC(F)(F)F)CC5)ccn4)[nH]c3c2)c1Cl", "target": "EGFR L858R", "assay": "cell-free assay, competition with immobilised ligand", "conditions": "1 µM", "remaining binding": "100%"}
{"SMILES": "O=C(NCC1CCOCC1)c1n[nH]cc1NC(=O)c1c(F)cccc1F", "target": "EGFR del746-750", "assay": "binding, competition with immobilised ligand", "conditions": "1 µM", "remaining binding": "100%"}
{"SMILES": "Cc1cnc(Nc2ccc(C(=O)N3CCC(N4CCCC4)CC3)cc2)nc1-c1cc2ccccc2s1", "target": "EGFR G719C", "assay": "binding, competition with immobilised ligand", "conditions": "1 µM", "remaining binding": "92%"}
{"SMILES": "F[C@@H]1CCN(c2nccc(-c3cnn4ncccc34)n2)C1", "target": "EGFR L861Q", "assay": "binding", "conditions": "1 µM", "remaining binding": "93%"}
{"SMILES": "O=C(NCCCN1CCOCC1)c1ccc(Nc2ncc(Cl)c(-c3ccc(Cl)s3)n2)cc1", "target": "EGFR del752-759", "assay": "binding, competition with immobilised ligand", "conditions": "1 µM", "remaining binding": "92%"}
{"SMILES": "c1cnn2ncc(-c3ccnc(N4CCC45COC5)n3)c2c1", "target": "Epidermal growth factor receptor (EGFR, Homo sapiens, UniProt P00533, L858R/T790M)", "assay": "binding", "conditions": "1 µM", "remaining binding": "65%"}
{"SMILES": "COc1cc(-c2cn(C3CCc4ccccc4N(CC(F)(F)F)C3=O)nn2)ccc1-n1ccc(C)n1 (stereo not drawn)", "target": "EGFR del746-750", "assay": "cell-free assay, competition with immobilised ligand", "conditions": "1 µM", "remaining binding": "100%"}
{"SMILES": "O=C(c1ccc(Nc2nccc(-c3cc4ccccc4s3)n2)cc1)N1CCC(N2CCCC2)CC1", "target": "EGFR G719C", "assay": "binding, competition with immobilised ligand", "conditions": "1 µM", "remaining binding": "93%"}
{"SMILES": "CCCCN(CCCC)C(=O)CN1C[C@@H](c2cc(OC)c3c(c2)OCO3)[C@H](C(=O)O)[C@H]1CC(C)(C)CCC", "target": "Epidermal growth factor receptor (EGFR, Homo sapiens, UniProt P00533, del747-752/P753S)", "assay": "cell-free assay, competition with immobilised ligand", "conditions": "1 µM", "remaining binding": "75.9%"}
{"SMILES": "CNC(=O)[C@@H]1CC[C@@H](n2c(-c3ccc4cnccc4c3)nc3ccc(C(=O)NCc4cccc(C(N)=O)c4)cc32)C1", "target": "EGFR L858R", "assay": "binding, competition with immobilised ligand", "conditions": "1 µM", "remaining binding": "100%"}
{"SMILES": "NS(=O)(=O)c1cc(NC(=O)Cc2ccccc2)ccc1Oc1cccc(Cl)c1", "target": "EGFR G719S", "assay": "cell-free assay, competition with immobilised ligand", "conditions": "1 µM", "remaining binding": "74%"}
{"SMILES": "COc1cnc(Nc2cccc(S(N)(=O)=O)c2)nc1N1CCN(c2ccccc2)CC1", "target": "EGFR", "assay": "binding, competition with immobilised ligand", "conditions": "1 µM", "remaining binding": "100%"}
{"SMILES": "Cc1c(C(=O)O)cc(-c2ccc(C3CCNCC3)cc2)c2ccc(-c3ccc(C(F)(F)F)cc3)cc12", "target": "EGFR L861Q", "assay": "cell-free assay, competition with immobilised ligand", "conditions": "1 µM", "remaining binding": "100%"}
{"SMILES": "COc1ncc2cc3ccccc3nc2c1C#N", "target": "EGFR G719S", "assay": "cell-free assay, competition with immobilised ligand", "conditions": "5 µM", "remaining binding": "95%"}
{"SMILES": "O=C(NCc1ncc(C(F)(F)F)cc1Cl)c1ccc2c(c1)C1(CCS(=O)(=O)CC1)[C@H](C1CC1)N2S(=O)(=O)c1ccc(F)cc1", "target": "Epidermal growth factor receptor (EGFR, Homo sapiens, UniProt P00533, A750P/del747-749)", "assay": "cell-free assay, competition with immobilised ligand", "conditions": "1 µM", "remaining binding": "97%"}
{"SMILES": "O=C(Nc1c[nH]nc1C(=O)NC1CCNCC1)c1cc(F)cc(F)c1", "target": "EGFR", "assay": "binding, competition with immobilised ligand", "conditions": "1 µM", "remaining binding": "96%"}
{"SMILES": "C[C@H](c1cccc(C#N)c1)n1cc(Cl)cc(C(N)=O)c1=N", "target": "EGFR L858R", "assay": "cell-free assay, competition with immobilised ligand", "conditions": "1 µM", "remaining binding": "86%"}
{"SMILES": "C[C@@H]1CCN(c2nccc(-c3cnn4ncccc34)n2)C1", "target": "EGFR G719S", "assay": "binding", "conditions": "1 µM", "remaining binding": "74%"}
